Results as given in ChEMBL document CHEMBL1124955, “2-substituted-1-naphthols as potent 5-lipoxygenase inhibitors with topical antiinflammatory activity” (J Med Chem, 1990).

Experiments:
[1] = system: Mus musculus; test: Percentage inhibition of the mouse arachidonic acid induced ear edema assay (AA) at a dose of 100 ug/ear; type: functional
In short: (§1)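 Groups of 10 male CF1 mice (18–20 g). Compound in acetone is applied topically to both ears just before 1 mg arachidonic acid in acetone is applied to one ear; the other ear serves as control. Mice are killed 60 min later and 6-mm ear punches weighed; swelling is the weight difference. %Inhibition = [(C−T)/C]×100, with Student's t test.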

[2] = biological target: T1, Polyunsaturated fatty acid 5-lipoxygenase (Rattus norvegicus) (UniProt P12527); test: Ability to inhibit 5-lipoxygenase by using a crude preparation of the cytosolic enzyme from the rat basophilic leukemia (RBL-1) cell line at a concentration of 25 uM; type: cell-based
T1 sequence (whole entry): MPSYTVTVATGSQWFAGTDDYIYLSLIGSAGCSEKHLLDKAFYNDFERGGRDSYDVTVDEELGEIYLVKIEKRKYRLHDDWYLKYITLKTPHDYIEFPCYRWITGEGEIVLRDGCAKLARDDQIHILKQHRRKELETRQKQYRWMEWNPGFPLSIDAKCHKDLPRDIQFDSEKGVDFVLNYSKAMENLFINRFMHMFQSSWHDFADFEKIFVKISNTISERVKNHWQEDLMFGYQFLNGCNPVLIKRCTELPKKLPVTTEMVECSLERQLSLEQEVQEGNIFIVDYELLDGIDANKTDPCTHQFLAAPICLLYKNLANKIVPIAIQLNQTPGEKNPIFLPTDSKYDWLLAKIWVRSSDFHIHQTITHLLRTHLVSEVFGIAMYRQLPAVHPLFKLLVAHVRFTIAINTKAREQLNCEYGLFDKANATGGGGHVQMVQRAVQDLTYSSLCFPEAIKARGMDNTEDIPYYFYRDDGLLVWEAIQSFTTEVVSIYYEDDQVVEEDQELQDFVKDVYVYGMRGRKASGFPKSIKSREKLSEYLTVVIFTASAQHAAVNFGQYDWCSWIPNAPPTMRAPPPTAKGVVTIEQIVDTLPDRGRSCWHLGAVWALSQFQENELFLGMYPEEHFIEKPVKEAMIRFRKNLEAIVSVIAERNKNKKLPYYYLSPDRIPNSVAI

[3] = biological target: Cyclooxygenase (Bos taurus) (UniProt O62664+O62698); test: Ability to inhibit Prostaglandin G/H synthase by using the bovine seminal vesicle enzyme assay on BSV cell line at a concentration of 75 uM; type: tissue-based
In short: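 Bovine seminal vesicle cyclooxygenase (40 μg) with Tris pH 8.5 and cofactors (glutathione, epinephrine, EDTA) is chilled on ice. Compound in DMSO diluted with Tris is added, then preincubated 2 min at 37 °C. [14C]arachidonic acid (0.2 μCi/mL in 0.1 mM sodium arachidonate) is added and the reaction runs 10 min. Duplicates are run; values are the percent inhibition at the concentration shown.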

[4] = biological target: T2, Polyunsaturated fatty acid 5-lipoxygenase (Rattus norvegicus, UniProt P12527); test: Ability to inhibit 5-lipoxygenase by using a crude preparation of the cytosolic enzyme from the rat basophilic leukemia (RBL-1) cell line; type: cell-based
T2 sequence (P12527 whole entry): T1 sequence (whole entry)
In short: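 Crude cytosolic enzyme (supernatant) from RBL-1 cells, amount giving net 3300–3800 dpm 5-HETE (9–20 μg cell protein/assay). Enzyme is preincubated 5 min at 37 °C, pH 7.0, with compound (in 5% DMSO/Tris pH 8.5) in phosphate buffer with EDTA, gelatin, glutathione, CaCl2 and 0.012 mM indomethacin. Reaction is started with 0.042 mM final [14C]arachidonic acid and stopped by freezing after 2 min.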

[5] = system: Mus musculus; test: Effective dose to inhibit 50% of mouse arachidonic acid induced ear edema assay; type: functional; in short: as §1
[6] = biological target: T3, Cyclooxygenase (Bos taurus, UniProt O62664+O62698); test: In vitro inhibition of Prostaglandin G/H synthase in BSV cell line.; type: cell-based
T3 sequence (O62664 whole entry): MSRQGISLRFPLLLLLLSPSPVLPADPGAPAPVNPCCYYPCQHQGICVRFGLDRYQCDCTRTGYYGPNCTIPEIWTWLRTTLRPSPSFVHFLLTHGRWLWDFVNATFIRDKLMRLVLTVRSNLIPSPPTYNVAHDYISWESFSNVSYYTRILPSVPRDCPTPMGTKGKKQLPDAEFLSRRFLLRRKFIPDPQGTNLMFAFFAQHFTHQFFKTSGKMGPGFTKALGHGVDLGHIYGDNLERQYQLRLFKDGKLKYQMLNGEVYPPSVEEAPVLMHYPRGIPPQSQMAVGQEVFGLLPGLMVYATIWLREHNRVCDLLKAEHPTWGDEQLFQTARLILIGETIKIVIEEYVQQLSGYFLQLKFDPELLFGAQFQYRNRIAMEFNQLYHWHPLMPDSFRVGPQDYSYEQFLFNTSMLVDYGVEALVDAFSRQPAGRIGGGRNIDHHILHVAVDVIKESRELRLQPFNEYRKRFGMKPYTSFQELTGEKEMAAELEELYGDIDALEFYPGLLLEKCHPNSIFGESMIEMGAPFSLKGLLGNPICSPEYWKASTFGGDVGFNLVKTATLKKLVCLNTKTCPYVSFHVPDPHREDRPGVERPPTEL
T3 sequence (O62698 whole entry): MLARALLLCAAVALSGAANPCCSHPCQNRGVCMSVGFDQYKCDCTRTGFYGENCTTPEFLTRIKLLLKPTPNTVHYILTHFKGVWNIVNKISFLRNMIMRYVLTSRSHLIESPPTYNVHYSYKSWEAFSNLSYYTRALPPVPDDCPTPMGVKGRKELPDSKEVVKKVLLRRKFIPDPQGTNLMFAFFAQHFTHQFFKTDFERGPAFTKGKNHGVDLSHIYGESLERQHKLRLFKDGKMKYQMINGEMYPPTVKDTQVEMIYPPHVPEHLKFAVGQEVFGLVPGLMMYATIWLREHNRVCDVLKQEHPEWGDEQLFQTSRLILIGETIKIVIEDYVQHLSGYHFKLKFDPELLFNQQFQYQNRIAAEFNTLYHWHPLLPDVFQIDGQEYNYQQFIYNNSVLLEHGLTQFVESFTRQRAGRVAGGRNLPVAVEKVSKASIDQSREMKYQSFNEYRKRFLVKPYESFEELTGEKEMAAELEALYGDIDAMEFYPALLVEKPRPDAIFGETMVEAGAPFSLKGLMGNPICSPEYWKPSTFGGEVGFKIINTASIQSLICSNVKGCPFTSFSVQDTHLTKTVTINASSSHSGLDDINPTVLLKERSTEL

[7] = system: Mus musculus; test: percentage inhibition of the mouse arachidonic acid induced ear edema assay (AA) (Dose is 100 ug/ear); type: functional; in short: as §1

| Structure (SMILES) | inhibition [2] [%] | inhibition [3] [%] | IC50 [4] [µM] | IC50 [6] [µM] | Inhibition [1] [%] | ED50 [5] [ug ear-1] | Inhibition [7] [%] |
| --- | --- | --- | --- | --- | --- | --- | --- |
| CCOC(=O)CCCC(=O)c1ccc2ccccc2c1O | 23 | 12 |  |  | 13 |  |  |
| COc1c(OC)c(OC(C)=O)c2cc(Cl)ccc2c1OC(C)=O [LONAPALENE] |  | 0 | 0.7 |  | 50 | 100 |  |
| O=C1CCN(c2ccccc2)N1 [PHENIDONE] |  | 31 |  |  | 58 | 41 |  |
| Oc1ccccc1Cc1ccccc1 |  | 22 | 63 |  | 32 |  |  |
| C=CCc1ccc2ccccc2c1O |  |  | 0.056 | 18 | 91 | 4.4 |  |
| COc1c(Cc2ccccc2)ccc2ccccc12 |  | 0 | 55 |  | 5 |  |  |
| COc1ccc2c(c1)c(CC(=O)O)c(C)n2C(=O)c1ccc(Cl)cc1 [INDOMETHACIN] | 47 |  |  |  | 20 | 780 |  |
| OCc1ccccc1/C=C/Cc1cc2c(cc1O)CCO2 |  |  | 0.25 | 57 | 52 | 55 |  |
| CCOC(=O)CCC/C(=N\O)c1ccc2ccccc2c1O |  | 27 | 2.7 |  | 29 |  |  |
| OCCOc1c(Cc2ccccc2)ccc2ccccc12 |  | 28 | 40 |  | 12 |  |  |
| Oc1c(Cc2ccccc2)ccc2ccccc12 |  |  | 0.019 | 3.4 | 82 | 9.4 |  |

The next lines start with results.

| inhibition [2] [%] | inhibition [3] [%] | IC50 [4] [µM] | IC50 [6] [µM] | Structure (SMILES) | Inhibition [1] [%] | ED50 [5] [ug ear-1] | Inhibition [7] [%] |
| --- | --- | --- | --- | --- | --- | --- | --- |
| 13 |  |  |  | CC(=O)Nc1c(Cc2ccccc2)ccc2ccccc12 | 8 |  |  |
|  | 0 | 25 |  | CCOC(=O)c1ccc2ccccc2c1O | 0 |  |  |
|  |  | 0.011 | 18 | CCOC(=O)CCCCc1ccc2ccccc2c1O | 74 | 40 |  |
|  | 26 | 20 |  | O=C(c1ccccc1)c1ccc2ccccc2c1O | 30 |  |  |
|  |  | 3.9 | 16 | Oc1ccc2ccccc2c1Cc1ccccc1 |  |  | 23 |
|  | 16 | 0.29 |  | O=C1C=C(Cc2ccccc2)C(=O)c2ccccc21 | 59 |  |  |
| 2 | 15 |  |  | O=C(O)c1c(Cc2ccccc2)ccc2ccccc12 | 0 |  |  |
